In ChEMBL document CHEMBL5338743, “Identification of a Selective SCoR2 Inhibitor That Protects Against Acute Kidney Injury” (J Med Chem, 2023):
Activity calls are given as the source filed them. No cut-off for these calls is given here.

B1: Aldo-keto reductase family 1 member A1 (Homo sapiens), P14550 (protein)
chain: MAASCVLLHTGQKMPLIGLGTWKSEPGQVKAAVKYALSVGYRHIDCAAIYGNEPEIGEALKEDVGPGKAVPREELFVTSKLWNTKHHPEDVEPALRKTLADLQLEYLDLYLMHWPYAFERGDNPFPKNADGTICYDSTHYKETWKALEALVAKGLVQALGLSNFNSRQIDDILSVASVRPAVLQVECHPYLAQNELIAHCQARGLEVTAYSPLGSSDRAWRDPDEPVLLEEPVVLALAEKYGRSPAQILLRWQVQRKVICIPKSITPSRILQNIKVFDFTFSPEEMKQLNALNKNWRYIVPMLTVDGKRVPRDAGHPLYPFNDPY

What was measured:
[1] = In vivo inhibition of SCoR2 in mouse assessed as reduction in SNO-CoA metabolic activity in kidneys at 20 mg/kg body weight, ip administered as single dose into lower right quadrant of abdomen measured after 18 hrs relative to control; assay type: functional
Summary of the method: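 Single i.p. injection into the mouse abdomen, DMSO vehicle; organs collected 18 h later. Tissues homogenized in 50 mM phosphate pH 7.0, 150 mM NaCl, EDTA/DTPA, then clarified; lysate started reactions with 200 μM SNO-CoA and 100 μM NADPH, 2 min, NADPH loss monitored, in triplicate. Compared with vehicle and SCoR2−/− kidneys.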

[2] = tested on: Mus musculus; assay: Protection against ischemia/reperfusion induced acute kidney injury in mouse assessed as reduction in serum creatinine level at 20 mg/kg, ip pretreated for 18 hrs followed by kidney injury surgery and measured after 24 hrs; assay type: functional, organism-based; details: time 42.0 hrs
Summary of the method: (§1)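 Male mice (9–11 weeks, 25–28 g) given i.p. dose 18 h before ischemia–reperfusion AKI surgery under isoflurane; serum taken 24 h after reperfusion. Creatinine and BUN measured by a clinical laboratory; DMSO-treated controls.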

[3] = tested on: Mus musculus; assay: Protection against ischemia/reperfusion induced acute kidney injury in mouse assessed as reduction in blood urea nitrogen level at 125 mg/kg, ip administered for 3 to 12 weeks; assay type: functional, organism-based; details: time 3-12 weeks
[4] = tested on: Mus musculus; assay: Protection against ischemia/reperfusion induced acute kidney injury in mouse assessed as reduction in serum creatinine level at 125 mg/kg, ip administered for 3 to 12 weeks; assay type: functional, organism-based; details: time 3-12 weeks
[5] = tested on: Mus musculus; assay: In vivo inhibition of SCoR2 in ischemia/reperfusion induced acute kidney injury mouse model assessed as reduction in SNO-CoA metabolic activity in kidneys at 20 mg/kg, ip pretreated for 18 hrs followed by kidney injury surgery and measured after 24 hrs; assay type: functional, organism-based; details: time 42.0 hrs
Summary of the method: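 Male mice (9–11 weeks, 25–28 g) dosed i.p. 18 h before renal ischemia–reperfusion surgery under isoflurane; kidneys taken 24 h after reperfusion. Kidney lysate SNO-CoA reductase activity measured with 200 μM SNO-CoA, 100 μM NADPH, 2 min, triplicate assays; DMSO-treated controls.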

[6] = molecular target: T1, Aldo-keto reductase family 1 member B1 (Homo sapiens, UniProt P15121); assay: Inhibition of C-terminal 6His-tagged human recombinant AKR1B1 expressed in Escherichia coli BL21-CodonPlus competent cells using DL-glyceraldehyde as substrate
Summary of the method: (§2)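 Recombinant human His-tagged enzyme (20 nM) with 3 mM DL-glyceraldehyde in 50 mM phosphate pH 7.0, varying inhibitor from DMSO stocks; started with 100 μM NADPH, 2 min. NADPH consumption followed spectrophotometrically, slope used to fit IC50.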

[7] = molecular target: T1, Aldo-keto reductase family 1 member B1; assay: Inhibition of C-terminal 6His-tagged human recombinant AKR1B1 expressed in Escherichia coli BL21-CodonPlus competent cells using methyl glyoxylate as substrate incubated for 2 mins in presence of NADPH
Summary of the method: (§3)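 Purified enzyme at 200 nM (SCoR2 with 100 μM SNO-CoA; AKR1B1 with 100 μM methylglyoxylate) in 50 mM phosphate pH 7.0 with serial inhibitor dilutions; started with 100 μM NADPH, 2 min. Rate from 340 nm decrease, normalized to 20 nM protein activity; IC50 fitted, n=3. Selectivity taken as AKR1B1/SCoR2 IC50 ratio.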

[8] = tested on: Mus musculus; assay: Protection against ischemia/reperfusion induced acute kidney injury in mouse assessed as reduction in blood urea nitrogen level at 20 mg/kg, ip pretreated for 18 hrs followed by kidney injury surgery and measured after 24 hrs; assay type: functional, organism-based; details: time 42.0 hrs; summary of the method: as §1
[9] = tested on: Mus musculus; assay: In vivo inhibition of SCoR2 in ischemia/reperfusion induced acute kidney injury mouse model assessed as reduction in SNO-CoA metabolic activity in kidneys at 125 mg/kg, ip administered for 3 to 12 weeks; assay type: functional, organism-based; details: time 3-12 weeks
[10] = molecular target: T2, Aldo-keto reductase family 1 member A1 (Homo sapiens, UniProt P14550); assay: Inhibition of C-terminal 6His-tagged human recombinant SCoR2 AKR1A1 expressed in Escherichia coli BL21-CodonPlus competent cells using SNO-CoA as substrate incubated for 2 mins in presence of NADPH; summary of the method: as §3
T2 sequence (P14550 whole entry): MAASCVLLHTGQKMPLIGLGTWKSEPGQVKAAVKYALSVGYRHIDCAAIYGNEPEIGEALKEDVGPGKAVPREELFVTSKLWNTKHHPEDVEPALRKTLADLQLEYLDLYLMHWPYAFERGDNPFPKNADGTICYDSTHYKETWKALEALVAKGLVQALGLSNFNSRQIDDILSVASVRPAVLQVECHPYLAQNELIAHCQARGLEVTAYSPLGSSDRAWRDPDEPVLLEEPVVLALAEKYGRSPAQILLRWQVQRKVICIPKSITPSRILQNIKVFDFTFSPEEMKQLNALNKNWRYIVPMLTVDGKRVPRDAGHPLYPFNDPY

[11] = species: Homo sapiens; assay: Selectivity index, ratio of IC50 for inhibition of human recombinant AKR1B1 expressed in Escherichia coli BL21-CodonPlus competent cells to IC50 for inhibition of human recombinant SCoR2 expressed in Escherichia coli BL21-CodonPlus competent cells; summary of the method: as §3
[12] = molecular target: T2, Aldo-keto reductase family 1 member A1; assay: Inhibition of C-terminal 6His-tagged human recombinant SCoR2 AKR1A1 expressed in Escherichia coli BL21-CodonPlus competent cells using DL-glyceraldehyde as substrate; summary of the method: as §2
[13] = compound: O=C1NC(=O)C2(N1)c1ccccc1-c1ccc(C3CC3)cc12; assay: Uncompetitive inhibition of C-terminal 6His-tagged human recombinant SCoR2 AKR1A1 expressed in Escherichia coli BL21-CodonPlus competent cells using varying concentrations of SNO-CoA as substrate assessed as Km at 100 nM by Michaelis-Menten analysis (reference value: 254 uM)
[14] = compound: O=C1NC(=O)C2(N1)c1ccccc1-c1ccc(C3CC3)cc12; assay: Uncompetitive inhibition of C-terminal 6His-tagged human recombinant SCoR2 AKR1A1 expressed in Escherichia coli BL21-CodonPlus competent cells using varying concentrations of SNO-CoA as substrate assessed as Km at 400 nM by Michaelis-Menten analysis (reference value: 254 uM)
[15] = compound: O=C1NC(=O)C2(N1)c1ccccc1-c1ccc(C3CC3)cc12; assay: Uncompetitive inhibition of C-terminal 6His-tagged human recombinant SCoR2 AKR1A1 expressed in Escherichia coli BL21-CodonPlus competent cells using varying concentrations of SNO-CoA as substrate assessed as Vmax at 400 nM by Michaelis-Menten analysis (reference value: 23 umol.min)
[16] = compound: O=C1NC(=O)C2(N1)c1ccccc1-c1ccc(C3CC3)cc12; assay: Uncompetitive inhibition of C-terminal 6His-tagged human recombinant SCoR2 AKR1A1 expressed in Escherichia coli BL21-CodonPlus competent cells using varying concentrations of SNO-CoA as substrate assessed as Vmax at 100 nM by Michaelis-Menten analysis (reference value: 23 umol.min)

Molecule	IC50 [7] [nM]	IC50 [10] [nM]	Ratio IC50 [11]	further results
O=C1NC(=O)C2(N1)c1cc(F)ccc1-c1ccc(F)cc12	46	57	0.81	inhibition in vivo at 20 mg/kg [1]: 80%; Activity [2]: inactive; Activity [3]: inactive; Activity [4]: inactive; inhibition [5]: Active; IC50 [6]: 27 nM; Activity [8]: inactive; inhibition [9]: Active; IC50 [12]: 45 nM
COc1ccc2c(c1)-c1ccc(F)cc1C21NC(=O)NC1=O (stereo not given)	16	68	0.24	–
O=C(O)Cc1c(O)c(F)cc2c1-c1ccc(F)cc1C21NC(=O)NC1=O (stereo in doubt; 47-2) [listing 1 of 2 here]	–	–	0.67	–
O=C(O)Cc1c(O)c(F)cc2c1-c1ccc(F)cc1C21NC(=O)NC1=O (stereo in doubt; 47-1) [listing 1 of 2 here]	42	25	–	–
O=C1NC(=O)C2(N1)c1cc(F)ccc1-c1ccc(C3CCC3)cc12 (stereo in doubt; 17-1)	–	–	1.7	–
CC(/C=C1\SC(=S)N(CC(=O)O)C1=O)=C\c1ccccc1	–	–	–	IC50 [12]: 325 nM
O=C1NC(=O)C2(N1)c1cc(F)ccc1-c1cc(OC3COC3)c(F)cc12 (stereo not given)	14	29	0.48	–
O=C(O)Cc1cc(F)cc2c1-c1ccc(F)cc1C21NC(=O)NC1=O (stereo in doubt; 49-1)	–	–	0.53	–
O=C1NC(=O)C2(N1)c1cc(F)ccc1-c1ccc(C3CCC3)cc12 (stereo in doubt; 17-2)	–	–	0.66	–
O=C(O)Cc1cc(F)cc2c1-c1ccc(F)cc1C21NC(=O)NC1=O (stereo in doubt; 49-2)	–	–	0.26	–
O=C(O)COc1cc2c(cc1F)C1(NC(=O)NC1=O)c1cc(F)ccc1-2 (stereo in doubt; 48-1) [listing 1 of 2 here]	27	63	–	–
O=C(O)Cc1c(O)c(F)cc2c1-c1ccc(F)cc1C21NC(=O)NC1=O (stereo in doubt; 47-2) [listing 2 of 2 here]	32	48	–	–
O=C1NC(=O)C2(N1)c1ccc(OCC(=O)N3CCC3)cc1-c1ccc(F)cc12 (stereo not given)	19	80	0.24	–
O=C1NC(=O)C2(N1)c1cc(F)ccc1-c1ccc(Br)cc12 (stereo not given)	22	51	0.43	–
O=C1NC(=O)C2(N1)c1ccc(OCCO)cc1-c1ccc(F)cc12 (stereo not given)	13	74	0.18	–
O=C1NC(=O)C2(N1)c1ccccc1-c1c(F)cccc12 (stereo not given)	52	82	0.63	–
O=C1NC(=O)C2(N1)c1cc(Cl)ccc1-c1ccc(Cl)cc12	56	127	0.44	–
O=C1NC(=O)C2(N1)c1cc(F)ccc1-c1ccc(C3CC3)cc12 (stereo not given)	212	122	1.7	–
O=C(O)COc1cc2c(cc1F)C1(NC(=O)NC1=O)c1cc(F)ccc1-2 (stereo in doubt; 48-2) [listing 1 of 2 here]	–	–	0.27	–
O=C1NC(=O)C2(N1)c1cc(F)ccc1-c1cc(C3CC3)c(F)cc12 (stereo not given)	15	72	0.21	–
O=C(O)COc1cc2c(cc1F)C1(NC(=O)NC1=O)c1cc(F)ccc1-2 (stereo in doubt; 48-2) [listing 2 of 2 here]	22	82	–	–
O=C(O)COc1cc2c(cc1F)C1(NC(=O)NC1=O)c1cc(F)ccc1-2 (stereo in doubt; 48-1) [listing 2 of 2 here]	–	–	0.43	–
O=C(O)Cc1c(O)c(F)cc2c1-c1ccc(F)cc1C21NC(=O)NC1=O (stereo in doubt; 47-1) [listing 2 of 2 here]	–	–	1.7	–
O=C1NC(=O)C2(N1)c1cc(F)ccc1-c1c(F)cccc12 (stereo not given)	16	67	0.24	–
O=C1NC(=O)C2(N1)c1cc(F)ccc1-c1c(-c3cn(C4CCCC4)nn3)cc(F)cc12 (stereo not given)	11	66	0.17	–
O=C1NC(=O)C2(N1)c1ccccc1-c1ccc(Cl)cc12 (stereo not given)	16	53	0.3	–
O=C1NC(=O)C2(N1)c1cc(F)ccc1-c1c(OCC(=O)N3CCC3)cc(F)cc12 (stereo not given)	18	59	0.31	–
O=C(O)COc1ccc2c(c1)-c1ccc(F)cc1C21NC(=O)NC1=O (stereo not given)	53	42	1.3	–
B1	–	–	–	Km [13]: 199 µM; Km [14]: 98 µM; Vmax [15]: 4.5 µmol·min; Vmax [16]: 13 µmol·min
